# Data published in ChEMBL document CHEMBL1143088, “Non-acidic pyrazole EP1 receptor antagonists with in vivo analgesic efficacy” (Bioorg Med Chem Lett, 2008).
# Legend:
# Brain [1] = test: Drug uptake in FCA-induced hypersensitivity rat brain at 3 mg/kg, po administered with DMSO as vehicle; type: ADME, organism-based; parameters: dose 3 mg/kg, route oral; settings: in vivo, read-out: Drug uptake
# Method in brief: (§1)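 CFA inflammatory pain rats dosed orally at 1, 3, 10 and 30 mg/kg in 2% DMSO and 20% Kleptose water; weight-bearing readout and blood/brain samples taken 1 h post-dose. Blood levels mean of seven rats; brain levels mean of two or three rats; Br:Bl average of three rats.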
# [2] = Drug level in Sprague-Dawley rat brain at steady state at […], iv after 18 hrs; type: ADME, organism-based; parameters: route intravenous; settings: read-out: Drug uptake
# Method in brief: (§2)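 Male Sprague–Dawley rat given iv infusion over 18 h at 5 mL/kg/h (0.518 mg/kg/h) in 0.9% saline with 2% DMSO, 20% Kleptose. Serial blood samples every 15 min over last hour to confirm steady state; after 18 h blood taken, rat culled, brain homogenized; blood and brain analysed by LC/MS/MS.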
# Blood [3] = test: Drug uptake in FCA-induced hypersensitivity rat blood at 30 mg/kg, po administered with DMSO as vehicle; type: ADME, organism-based; parameters: dose 30 mg/kg, route oral; settings: in vivo, read-out: Drug uptake; method in brief: as §1
# Cytochrome P450 2C9 = Cytochrome P450 2C9 (Homo sapiens, UniProt P11712); test: Inhibition of CYP2C9; type: ADME
# Cytochrome P450 2C9, sequence (P11712 whole entry): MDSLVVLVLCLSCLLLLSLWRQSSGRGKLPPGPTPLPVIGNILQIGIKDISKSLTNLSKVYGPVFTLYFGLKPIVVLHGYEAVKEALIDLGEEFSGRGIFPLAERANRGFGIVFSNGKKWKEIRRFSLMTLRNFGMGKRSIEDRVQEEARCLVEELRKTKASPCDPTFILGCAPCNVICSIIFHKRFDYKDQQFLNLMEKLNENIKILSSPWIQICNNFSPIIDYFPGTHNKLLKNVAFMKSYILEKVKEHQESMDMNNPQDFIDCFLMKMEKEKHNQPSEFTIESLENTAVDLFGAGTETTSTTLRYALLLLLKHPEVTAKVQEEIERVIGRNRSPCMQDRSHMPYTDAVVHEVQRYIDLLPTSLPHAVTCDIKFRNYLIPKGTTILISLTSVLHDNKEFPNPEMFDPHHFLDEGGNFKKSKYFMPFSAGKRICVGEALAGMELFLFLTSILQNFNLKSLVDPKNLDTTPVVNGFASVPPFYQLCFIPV
# Cytochrome P450 2D6 = Cytochrome P450 2D6 (Homo sapiens, UniProt P10635); test: Inhibition of CYP2D6; type: ADME
# Cytochrome P450 2D6, sequence (P10635 whole entry): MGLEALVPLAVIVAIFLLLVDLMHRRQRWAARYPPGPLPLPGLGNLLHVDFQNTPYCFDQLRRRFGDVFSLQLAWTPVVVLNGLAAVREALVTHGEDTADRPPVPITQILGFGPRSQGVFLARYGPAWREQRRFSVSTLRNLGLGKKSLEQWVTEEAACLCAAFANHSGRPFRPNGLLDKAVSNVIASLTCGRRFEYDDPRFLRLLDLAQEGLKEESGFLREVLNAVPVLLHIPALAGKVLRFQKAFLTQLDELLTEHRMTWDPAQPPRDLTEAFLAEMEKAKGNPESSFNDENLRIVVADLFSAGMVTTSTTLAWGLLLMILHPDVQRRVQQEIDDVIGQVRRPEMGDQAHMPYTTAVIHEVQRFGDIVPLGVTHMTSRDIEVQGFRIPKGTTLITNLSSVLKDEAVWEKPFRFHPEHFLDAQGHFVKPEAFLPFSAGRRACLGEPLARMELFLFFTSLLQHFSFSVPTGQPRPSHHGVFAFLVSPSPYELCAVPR
# Cytochrome P450 3A4 = Cytochrome P450 3A4 (Homo sapiens, UniProt P08684); test: Inhibition of CYP3A4; type: ADME
# Cytochrome P450 3A4, sequence (P08684 whole entry): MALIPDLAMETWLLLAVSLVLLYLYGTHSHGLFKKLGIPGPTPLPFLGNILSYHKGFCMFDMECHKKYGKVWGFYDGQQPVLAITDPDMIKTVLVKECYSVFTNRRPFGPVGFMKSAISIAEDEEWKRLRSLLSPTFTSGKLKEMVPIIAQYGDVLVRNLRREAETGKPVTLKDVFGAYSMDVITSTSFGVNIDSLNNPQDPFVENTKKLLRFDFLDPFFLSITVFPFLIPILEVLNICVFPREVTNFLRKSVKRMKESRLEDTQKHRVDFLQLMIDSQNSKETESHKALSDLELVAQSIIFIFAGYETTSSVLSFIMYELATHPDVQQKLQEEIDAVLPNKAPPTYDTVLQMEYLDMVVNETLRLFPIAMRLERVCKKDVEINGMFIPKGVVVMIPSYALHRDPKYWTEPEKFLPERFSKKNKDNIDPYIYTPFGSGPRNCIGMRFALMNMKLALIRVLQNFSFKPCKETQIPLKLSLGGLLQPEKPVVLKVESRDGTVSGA
# [4] = Ratio of drug level in brain to blood in FCA-induced hypersensitivity rat at 30 mg/kg, po administered with DMSO as vehicle; type: ADME, organism-based; parameters: dose 30 mg/kg, route oral; method in brief: as §1
# Brain [5] = test: Drug uptake in FCA-induced hypersensitivity rat brain at 10 mg/kg, po administered with DMSO as vehicle; type: ADME, organism-based; parameters: dose 10 mg/kg, route oral; settings: in vivo, read-out: Drug uptake; method in brief: as §1
# [6] = target: T1, Prostaglandin E2 receptor EP1 subtype (Homo sapiens, UniProt P34995); test: Antagonist activity at PGE2-EP1 receptor assessed as PGE2-induced intracellular calcium mobilization; type: functional, cell-based
# T1 sequence (P34995 whole entry): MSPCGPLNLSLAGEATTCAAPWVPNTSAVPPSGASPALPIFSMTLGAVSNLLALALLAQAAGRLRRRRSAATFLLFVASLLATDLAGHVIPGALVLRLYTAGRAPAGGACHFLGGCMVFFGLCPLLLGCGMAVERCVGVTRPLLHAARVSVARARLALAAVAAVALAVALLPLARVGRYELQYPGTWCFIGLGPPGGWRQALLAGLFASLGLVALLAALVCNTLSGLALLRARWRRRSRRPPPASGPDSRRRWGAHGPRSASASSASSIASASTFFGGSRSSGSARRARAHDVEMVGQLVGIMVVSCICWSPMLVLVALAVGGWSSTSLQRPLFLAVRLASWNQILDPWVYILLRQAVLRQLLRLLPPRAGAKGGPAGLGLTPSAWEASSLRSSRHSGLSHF
# Blood [7] = test: Drug uptake in FCA-induced hypersensitivity rat blood at 3 mg/kg, po administered with DMSO as vehicle; type: ADME, organism-based; parameters: dose 3 mg/kg, route oral; settings: in vivo, read-out: Drug uptake; method in brief: as §1
# Rattus norvegicus = test: Reversal of FCA-induced hypersensitivity in orally dosed rat assessed as reduction in weight bearing administered with DMSO as vehicle; type: functional; settings: po
# Method in brief: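 The CFA inflammatory pain model used rats dosed orally at 1, 3, 10 and 30 mg/kg in 2% DMSO and 20% Kleptose in water. Weight bearing was the efficacy readout at 1 h post-dose. Blood (seven rats) and brain (two to three rats) were sampled at that time. ED50 was given in mg/kg.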
# Cytochrome P450 2C19 = Cytochrome P450 2C19 (Homo sapiens, UniProt P33261); test: Inhibition of CYP2C19; type: ADME
# Cytochrome P450 2C19, sequence (P33261 whole entry): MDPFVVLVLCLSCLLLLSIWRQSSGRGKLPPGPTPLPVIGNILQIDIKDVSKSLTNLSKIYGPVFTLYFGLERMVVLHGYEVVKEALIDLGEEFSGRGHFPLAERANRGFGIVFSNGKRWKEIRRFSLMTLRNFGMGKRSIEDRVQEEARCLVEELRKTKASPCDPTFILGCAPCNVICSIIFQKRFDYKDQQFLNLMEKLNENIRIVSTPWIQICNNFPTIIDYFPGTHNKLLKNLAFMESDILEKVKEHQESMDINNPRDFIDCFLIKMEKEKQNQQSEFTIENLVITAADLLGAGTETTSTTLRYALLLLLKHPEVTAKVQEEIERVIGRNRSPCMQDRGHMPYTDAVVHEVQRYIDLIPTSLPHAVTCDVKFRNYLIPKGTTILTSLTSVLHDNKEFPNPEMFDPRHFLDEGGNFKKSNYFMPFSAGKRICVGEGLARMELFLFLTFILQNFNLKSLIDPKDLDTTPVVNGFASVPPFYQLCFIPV
# [8] = Clearance in blood in rat at 10 mL/h/kg, iv; type: ADME, organism-based; settings: whole blood
# Method in brief: (§3)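 Male rats (n = 1 per compound) dosed iv at 10 mL/h/kg over 1 h via femoral vein cannula, target 1 mg free compound/kg, formulated at 0.1 mg/mL in 0.9% saline with 2% DMSO and 10–20% Kleptose (some with a molar equivalent NaOH), filtered before dosing.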
# [9] = Ratio of drug level in brain to blood in FCA-induced hypersensitivity rat at 10 mg/kg, po administered with DMSO as vehicle; type: ADME, organism-based; parameters: dose 10 mg/kg, route oral; method in brief: as §1
# Cytochrome P450 1A2 = target: T2, Cytochrome P450 1A2 (Homo sapiens, UniProt P05177); test: Inhibition of CYP1A2; type: ADME
# T2 sequence (P05177 whole entry): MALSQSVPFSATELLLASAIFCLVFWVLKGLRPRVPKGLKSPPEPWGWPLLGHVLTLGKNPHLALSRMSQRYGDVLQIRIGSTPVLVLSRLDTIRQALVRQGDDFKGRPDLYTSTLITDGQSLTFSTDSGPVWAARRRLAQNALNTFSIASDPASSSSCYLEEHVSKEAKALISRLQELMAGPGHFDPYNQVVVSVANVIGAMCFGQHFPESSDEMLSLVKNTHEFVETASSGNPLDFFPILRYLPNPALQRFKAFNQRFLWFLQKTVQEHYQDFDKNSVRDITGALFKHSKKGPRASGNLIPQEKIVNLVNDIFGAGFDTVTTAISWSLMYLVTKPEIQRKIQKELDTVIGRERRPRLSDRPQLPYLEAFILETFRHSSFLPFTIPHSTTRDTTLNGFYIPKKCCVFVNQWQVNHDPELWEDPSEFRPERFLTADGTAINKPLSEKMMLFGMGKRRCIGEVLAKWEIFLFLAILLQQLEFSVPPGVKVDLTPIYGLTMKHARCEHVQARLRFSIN
# [10] = Ratio of drug level in brain to blood in FCA-induced hypersensitivity rat at 3 mg/kg, po administered with DMSO as vehicle; type: ADME, organism-based; parameters: dose 3 mg/kg, route oral; method in brief: as §1
# [11] = Volume of distribution at steady state in rat at 10 mL/h/kg, iv; type: ADME, organism-based; settings: in vivo, read-out: Vdss; method in brief: as §3
# Brain [12] = test: Drug uptake in FCA-induced hypersensitivity rat brain at 30 mg/kg, po administered with DMSO as vehicle; type: ADME, organism-based; parameters: dose 30 mg/kg, route oral; settings: in vivo, read-out: Drug uptake; method in brief: as §1
# [13] = Distribution coefficient, logD at pH 7.4; type: physicochemical; settings: octanol/water
# Method in brief: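 Distribution coefficient between n-octanol and water buffered to pH 7.4; log10 of ratio of equilibrium concentrations of all species.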
# Brain [14] = test: Drug uptake in FCA-induced hypersensitivity rat brain at 1 mg/kg, po administered with DMSO as vehicle; type: ADME, organism-based; parameters: dose 1 mg/kg, route oral; settings: in vivo, read-out: Drug uptake; method in brief: as §1
# [15] = Clearance at steady state in Sprague-Dawley rat blood at […], iv after 18 hrs; type: ADME, organism-based; parameters: route intravenous; settings: whole blood; method in brief: as §2
# Blood [16] = test: Drug uptake in FCA-induced hypersensitivity rat blood at 1 mg/kg, po administered with DMSO as vehicle; type: ADME, organism-based; parameters: dose 1 mg/kg, route oral; settings: in vivo, read-out: Drug uptake; method in brief: as §1
# [17] = Ratio of drug level in brain to blood in FCA-induced hypersensitivity rat at 1 mg/kg, po administered with DMSO as vehicle; type: ADME, organism-based; parameters: dose 1 mg/kg, route oral; method in brief: as §1
# [18] = target: T1, Prostaglandin E2 receptor EP1 subtype; test: Displacement of [3H]PGE2 from human PGE2-EP1 receptor expressed in CHO-K1 cells; type: cell-based
# [19] = Drug level in Sprague-Dawley rat blood at steady state at […], iv after 18 hrs; type: ADME, organism-based; parameters: route intravenous; settings: whole blood, read-out: Drug uptake; method in brief: as §2
# [20] = target: T1, Prostaglandin E2 receptor EP1 subtype; test: Antagonist activity at PGE2-EP1 receptor assessed as PGE2-induced response by schild analysis; type: functional; settings: read-out: pA2 (converted)
# [21] = target: T3, Prostaglandin E2 receptor EP3 subtype (Homo sapiens, UniProt P43115); test: Antagonist activity at PGE2-EP3 receptor assessed as PGE2-induced intracellular calcium mobilization; type: functional, cell-based
# T3 sequence (P43115 whole entry): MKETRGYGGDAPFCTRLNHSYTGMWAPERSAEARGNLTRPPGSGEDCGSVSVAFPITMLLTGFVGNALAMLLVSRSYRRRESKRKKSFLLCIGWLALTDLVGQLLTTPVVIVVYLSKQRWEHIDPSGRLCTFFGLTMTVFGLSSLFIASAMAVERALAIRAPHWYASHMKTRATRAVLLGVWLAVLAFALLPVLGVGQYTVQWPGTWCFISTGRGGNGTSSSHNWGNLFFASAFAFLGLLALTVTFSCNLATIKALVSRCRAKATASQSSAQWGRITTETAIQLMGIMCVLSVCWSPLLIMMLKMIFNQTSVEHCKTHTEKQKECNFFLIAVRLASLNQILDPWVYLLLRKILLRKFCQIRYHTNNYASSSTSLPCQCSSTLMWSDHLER
# [22] = Half life in rat at 10 mL/h/kg, iv; type: ADME, organism-based; settings: in vivo; method in brief: as §3
# Blood [23] = test: Drug uptake in FCA-induced hypersensitivity rat blood at 10 mg/kg, po administered with DMSO as vehicle; type: ADME, organism-based; parameters: dose 10 mg/kg, route oral; settings: in vivo, read-out: Drug uptake; method in brief: as §1
# [24] = Ratio of drug level in brain to blood in Sprague-Dawley rat at […], iv; type: ADME, organism-based; parameters: route intravenous; method in brief: as §2
smiles,measurement,setting,value
Cc1cc(NC(=O)OC(C)(C)C)nn1Cc1cc(Cl)ccc1OCc1ccccc1,concentration,Brain [1],473 nM
same,concentration at 18 h,[2],1400 nM
same,concentration,Blood [3],299 nM
same,IC50,Cytochrome P450 2C9,16 µM
same,IC50,Cytochrome P450 2D6,> 100 µM
same,IC50,Cytochrome P450 3A4,> 100 µM
same,Kp,[4],2.73
same,concentration,Brain [5],781 nM
same,Ki,[6],0.0158 µM
same,concentration,Blood [7],210 nM
same,ED50,Rattus norvegicus,5.36 mg/kg
same,IC50,Cytochrome P450 2C19,> 100 µM
same,clearance,[8],42 mL/min/kg
same,Kp,[9],2.26
same,IC50,Cytochrome P450 1A2,> 100 µM
same,Kp,[10],2.66
same,Vd,[11],8.6 L/kg
same,concentration,Brain [12],836 nM
same,logD,[13],> 3.7
same,concentration,Brain [14],106 nM
same,clearance,[15],54 mL/min/kg
same,concentration,Blood [16],57 nM
same,Kp,[17],2.66
same,IC50,[18],0.0251 µM
same,concentration at 18 h,[19],408 nM
same,Kb,[20],0.0501 µM
same,Ki,[21],> 10 µM
same,half-life,[22],3 h
same,concentration,Blood [23],302 nM
same,Kp,[24],3.44
